# Source: PubChem
# Compounds with a hit are over-represented: about 1.8% of the library has one in this group of screens.
# STAT3 blocker: IL-6 driven STAT3 reporter inhibitors, primary screen, U3A cells, luciferase, luminescence, MLSCN library; IL-6 STAT3-luciferase reporter; host cell line lacks STAT1; inhibition, % at 5.5 µM; 0.89% of 190,000 active;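 active = inhibition above the mean inhibition across all screened compounds plus 3 SD, cut at about 44% in these data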;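 note: 0% = DMSO only wells and 100% = 100 µM nifuroxazide control wells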
# STAT1 inh-1: STAT1 signaling inhibitors, primary screen, cell-based, HTS, luciferase reporter; NIH 3T3 STAT1-luciferase reporter, IFN-gamma, luminescence; inhibition, % at 5.5 µM; 0.35% of 200,000 active;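 active = inhibition above a set limit, the mean inhibition across all tested compounds plus 3 SD, cut at about 34% in these data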;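 note: 0% = IFN-gamma with DMSO and 100% = IFN-gamma with 300 µM nifuroxazide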
# PERK inhibitor: block of dimerizer-induced PERK translation repression, primary screen, PERK inhibitor project, CHO PERK-DD cells, SEAP luminescence, HTS; Eukaryotic translation initiation factor 2-alpha kinase 3 (Homo sapiens), Q9NZJ5; 0.17% of 220,000 active; inhibition, % at 5.6 µM; CHO PERK-DD fusion, SEAP luminescence translation reporter;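 active = inhibition above the mean inhibition of all tested compounds plus 3 SD, set separately per screening campaign, cut at about 2.9% in these data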;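 note: PERK kinase domain activated by AP20187 dimerizer at 100 nM; 0% = DMSO with dimerizer and 100% = rapamycin at 8.4 µM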
# Target sequence (Q9NZJ5 whole entry, looked up, the tested form may be a part): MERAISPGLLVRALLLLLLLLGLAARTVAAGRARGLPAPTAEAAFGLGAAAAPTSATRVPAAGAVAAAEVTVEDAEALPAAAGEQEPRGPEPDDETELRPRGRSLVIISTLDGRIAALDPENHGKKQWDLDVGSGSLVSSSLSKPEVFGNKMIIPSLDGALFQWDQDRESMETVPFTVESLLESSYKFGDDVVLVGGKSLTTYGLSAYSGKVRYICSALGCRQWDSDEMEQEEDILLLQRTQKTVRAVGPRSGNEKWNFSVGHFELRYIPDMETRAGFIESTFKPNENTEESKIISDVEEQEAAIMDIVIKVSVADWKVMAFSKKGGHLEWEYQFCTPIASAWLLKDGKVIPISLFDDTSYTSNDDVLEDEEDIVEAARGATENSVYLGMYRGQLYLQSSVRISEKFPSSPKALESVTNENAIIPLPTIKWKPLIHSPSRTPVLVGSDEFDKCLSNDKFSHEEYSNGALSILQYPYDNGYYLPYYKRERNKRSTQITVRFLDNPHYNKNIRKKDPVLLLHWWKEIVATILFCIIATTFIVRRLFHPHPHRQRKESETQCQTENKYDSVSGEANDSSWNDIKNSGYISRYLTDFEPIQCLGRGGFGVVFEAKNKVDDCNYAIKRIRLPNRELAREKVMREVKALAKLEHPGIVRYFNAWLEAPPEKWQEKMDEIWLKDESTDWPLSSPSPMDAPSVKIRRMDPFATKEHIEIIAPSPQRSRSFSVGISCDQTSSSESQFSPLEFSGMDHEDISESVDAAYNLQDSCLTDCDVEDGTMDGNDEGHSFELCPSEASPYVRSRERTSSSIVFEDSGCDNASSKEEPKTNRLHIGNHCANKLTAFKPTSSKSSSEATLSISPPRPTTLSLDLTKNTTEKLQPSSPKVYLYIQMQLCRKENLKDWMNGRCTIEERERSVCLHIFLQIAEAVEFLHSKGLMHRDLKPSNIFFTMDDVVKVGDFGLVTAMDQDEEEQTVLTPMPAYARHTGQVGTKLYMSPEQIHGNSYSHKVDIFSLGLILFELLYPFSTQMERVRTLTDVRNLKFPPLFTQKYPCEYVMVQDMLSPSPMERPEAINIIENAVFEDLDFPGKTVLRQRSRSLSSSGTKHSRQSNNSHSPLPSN
# STAT3 activator: IL-6 driven STAT3 reporter potentiators, primary screen, U3A cells, luciferase, luminescence, MLSCN library; IL-6 STAT3-luciferase reporter; 100% = signal with IL-6 EC80 alone; 0.91% of 190,000 active; AID 871, 2007; activation (% of control), % at 5.6 µM;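 active = activation above the screen-wide mean of compound activation plus 3 SD, cut at about 130% in these data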;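 note: 0% = background luminescence of wells with medium and substrate only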
#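 Material: human U3A cells carrying STAT3-luciferase construct. Measured by: reporter luminescence signal. Timing: compound 1 h, then IL-6 6 h at 37 °C.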
# STAT1 inh-2: STAT1 signaling inhibitors, confirmation, cell-based, HTS, luciferase reporter; shares compounds with STAT1 inh-1; NIH 3T3 STAT1-luciferase reporter, IFN-gamma, luminescence; inhibition, % at 5.5 µM; 55% of 200 active;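 active = triplicate mean inhibition exceeding the hit cutoff computed for the primary STAT1 screen, cut at about 35% in these data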;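 note: 0% = DMSO with IFN-gamma and 100% = 300 µM nifuroxazide with IFN-gamma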
# NFkB inh: NF-kB reporter inhibitors, TNF-alpha stimulated, counter-screen for STAT1 inhibitor project, cell-based, HEK293T, luciferase luminescence | 30% of 200 active | shares compounds with STAT1 inh-1 | inhibition, % at 5.7 µM | AID 1303, 2008 | TNF-alpha induced;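 active = inhibition above the mean of solvent-only control wells plus 3 SD of those wells, cut at about 15% in these data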;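 note: 0% = DMSO with TNF-alpha and 100% = MG-132 control with TNF-alpha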
# STAT3 inh STAT1c: STAT3 reporter inhibition by STAT1 hits, counter-screen for STAT1 inhibitor project, U3A cells, luciferase, luminescence, triplicate; shares compounds with STAT1 inh-1; 20% of 200 active; inhibition, % at 5.7 µM; IL-6 STAT3 luciferase reporter; cells lacking STAT1;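 active = inhibition above the mean of solvent-only control wells plus 3 SD, set per campaign, cut at about 25% in these data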;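 note: 0% = IL-6 plus DMSO and 100% = IL-6 plus nifuroxazide control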
# Numbers without * were called inactive; · = not tested or not shown.
SMILES,STAT3 blocker,STAT1 inh-1,PERK inhibitor,STAT3 activator,STAT1 inh-2,NFkB inh,STAT3 inh STAT1c
COc1ccc(NC(=O)c2onc(C)c2Cl)cc1,·,·,-0.3,·,·,·,·
O=C(NC(=S)NC(c1ccccc1)c1ccncc1)c1ccccc1 (stereo not given),19.7,62.1*,-0.6,85.5,56.7*,20.1*,10.1
Cc1ccc(C(=O)Nc2cccc(-c3cnc4ccccc4n3)c2)cc1,3.6,-0.1,1.1,101.0,·,·,·
CCOC(=O)C(C(=O)Nc1cccc(C)n1)C1CCCCC1 (stereo not given),-1.5,-4.9,-0.6,104.1,·,·,·
CCOC(=O)CS(=O)(=O)c1nc(-c2ccc(F)cc2)cc(C(F)(F)F)n1,8.8,34.4*,0.4,97.9,46.0*,21.6*,13.4
CCOC(=O)N1CCN(c2ncnc3c2[nH]c2ccc(OC)cc23)CC1,17.4,53.2*,-2.0,91.1,44.0*,20.8*,-23.9
CCOC(=O)N1CCC(N2C(=O)c3ccccc3C2Nc2cccnc2)CC1 (stereo not given),2.8,34.4*,-0.6,97.8,28.2,4.8,6.2
CCOC(=O)C1CCN(CC(=O)Nc2c(C(=O)OC)[nH]c3ccccc23)CC1,20.5,9.9,-0.9,89.7,·,·,·
C[C@@H](C(=O)NCCCCCC(=O)O)n1nnc2ccccc2c1=O,·,·,-0.1,·,·,·,·
CC(=O)NS(=O)(=O)c1ccc(NC(=O)CC(C)c2ccccc2)cc1 (stereo not given),9.5,-3.6,1.1,98.5,·,·,·
Cc1c(/C=C(\C#N)c2nn(-c3ccccc3)c(N)c2C#N)c2ccccc2n1Cc1ccc(F)cc1,-8.2,6.1,-0.4,112.5,·,·,·
CCOC(=O)CCS(=O)(=O)c1nc(-c2ccccc2)cc(C(F)(F)F)n1,8.3,39.5*,-0.3,96.1,45.1*,-0.3,0.0
COc1ccc(NC(=O)C2CCN(c3cc(-c4ccccc4)nc4ncnn34)CC2)cc1OC,29.9,42.5*,0.0,75.8,52.7*,19.0*,35.9*
COc1ccc(CNCc2cn(-c3cccc(F)c3)nc2-c2ccc(C)o2)cc1,0.8,-7.8,0.3,103.1,·,·,·
CC(=O)N1CCc2cc(S(=O)(=O)NC(C(=O)Nc3ccc4c(c3)OCCO4)C(C)C)ccc21 (stereo not given),7.5,4.0,-0.2,99.2,·,·,·
O=C(c1ccc(S(=O)(=O)N2CCCC2)cc1)N1CCC(CN2C(=O)c3cccc4cccc(c34)C2=O)CC1,·,·,-1.3,·,·,·,·
CCOC(=O)C1CCN(CC(=O)Nc2c(C(=O)OC)[nH]c3ccc(Cl)cc23)CC1,40.4,36.8*,0.9,69.8,32.9,2.9,28.9*
COc1ccc(-c2cc(C(F)(F)F)nc(S(=O)(=O)CCCC(=O)Nc3cccnc3Cl)n2)cc1OC,4.1,43.8*,0.8,99.5,37.6*,4.7,-8.2
CCOC(=O)C(=CNc1cc(C)nn1-c1ccccc1)C(=O)OCC,12.5,52.4*,-0.4,92.3,46.1*,0.2,5.8
O=C(NC(=S)NCCN1CCOCC1)c1ccccc1Br,1.1,5.9,-0.7,102.5,·,·,·
COc1nc(-c2ccccc2)cc(C(F)(F)F)n1,15.7,2.8,0.4,89.9,·,·,·
O=C(O)c1cccc(N/N=C/c2cccs2)c1,22.1,60.0*,0.4,82.8,43.4*,79.4*,-24.0
O=C(C1CCC1)N1CCc2cc(S(=O)(=O)NC3CCCC3)ccc21,9.4,3.2,-0.1,94.7,·,·,·
Clc1ccc(-c2nnnn2-c2ccc(Cl)c(Cl)c2)cc1Cl,-0.5,-0.6,0.0,104.3,·,·,·
O=C(NCC1(N2CCCCC2)CCCCC1)C1CC(=O)N(c2ccc3c(c2)OCCO3)C1 (stereo not given),6.7,16.2,-0.5,96.0,·,·,·
SMILES,STAT3 blocker,STAT1 inh-1,PERK inhibitor,STAT3 activator,STAT1 inh-2,NFkB inh,STAT3 inh STAT1c
CC1(C)Cc2c(ccc3ccccc23)C2=C(C(=O)N3CCCC3)C(=O)C(=O)N21,5.6,41.1*,1.0,96.4,40.5*,4.8,0.5
CCOc1ccc(-c2nc(CSCC(=O)NCc3ccco3)c(C)o2)cc1,0.4,89.6*,-0.3,103.3,90.7*,49.1*,1.0
COc1cccc(CNc2ncnc3cc(Cl)ccc23)c1,13.3,40.6*,-0.1,90.0,31.8,6.5,3.1
Cc1cccc(NC(=O)COC(=O)Cc2c[nH]c3ccccc23)c1C,-15.7,3.4,0.0,111.3,·,·,·
Nc1ccc2oc(-c3ccc4nc[nH]c4c3)nc2c1,33.1,-28.5,0.8,75.2,·,·,·
COc1ccc(N2C(=O)C(CC(=O)Nc3ccccc3)N(Cc3ccccn3)C2=S)cc1 (stereo not given),4.2,-14.4,0.1,98.3,·,·,·
CCOC(=O)c1cc2c(=O)n3ccccc3nc2n(Cc2ccco2)c1=NC(=O)c1ccc(OC)cc1OC,23.4,60.0*,0.4,83.3,21.7,10.0,25.3*
COCCN(C(=S)Nc1c(C)cccc1C)C(C)c1cccs1 (stereo not given),-5.9,5.6,0.0,106.3,·,·,·
Cc1ccc(/C=C2\SC(=S)N(CCCC(=O)Nc3ccccn3)C2=O)cc1,43.3,38.4*,1.1,64.5,40.1*,44.5*,46.0*
CCOC(=O)N1CCN(c2ncnc3c2[nH]c2ccc(F)cc23)CC1,34.3,54.2*,-1.3,72.8,61.0*,19.0*,36.9*
O=C(c1ccccc1)c1cc2c(cc1[N+](=O)[O-])OCCO2,15.2,2.1,-0.6,91.4,·,·,·
CS(=O)(=O)Nc1ccc(C2=NN(C(=O)c3ccco3)C(c3cccc(F)c3)C2)cc1 (stereo not given),20.2,56.0*,0.2,90.5,29.2,-10.4,13.1
Cc1cnc(C(=O)N2CCc3c([nH]c4ccccc34)C2c2ccc(F)cc2)cn1 (stereo not given),-11.6,-7.1,0.7,115.8,·,·,·
COC(=O)CCS(=O)(=O)c1nc(-c2ccccc2)cc(C(F)(F)F)n1,13.3,38.0*,-1.6,91.6,42.5*,-14.4,4.2
COc1cc(C(=O)OCC(=O)Nc2sccc2C(N)=O)cc(OC)c1OC,27.6,42.4*,-0.4,79.7,-3.9,-0.3,5.5
COc1ccc(-n2c(SCc3cccnc3)nc3c(c2=O)SCC3)cc1OC,8.3,44.5*,-0.3,94.4,34.7*,10.2,-23.1
O=C(NNC(=O)c1cccc(S(=O)(=O)N2CCc3ccccc32)c1)c1ccccc1,17.8,35.4*,0.4,91.1,36.2*,5.2,20.4
O=C(C1CCC(CNS(=O)(=O)c2cccc3nsnc23)CC1)N1CCN(c2ccccn2)CC1 (stereo not given),6.7,35.2*,0.3,95.7,25.2,-3.3,7.3
Cc1cc(N/N=C/c2cccc(Br)c2)nc2ccccc12,-5.7,-7.9,-0.1,102.8,·,·,·
